Measured values from ChEMBL document CHEMBL2384906, “Biological activity, design, synthesis and structure activity relationship of some novel derivatives of curcumin containing sulfonamides” (Eur J Med Chem, 2013).
In brackets after ≈: the same amount, converted by molar mass. Activity calls are given as the source filed them. The rule behind the calls is not given here.

Key:
Trichoderma viride [1] = test: Antifungal activity against Trichoderma viride MTCC 1107 assessed as zone of inhibition at 40 uM after 48 hrs by disc diffusion method; assay type: functional
Outline: (§1)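 Spores from 4-day potato dextrose agar cultures, suspended in sterile water at 1.5 × 10⁵ CFU/mL. 0.2 mL was spread on potato dextrose agar. 5 mm filter-paper discs soaked with test compound were laid on the lawn. Incubation was 48 h at 28 °C, then the inhibition zone was measured in mm. Fluconazole was the positive control and acetone the negative control.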

Aspergillus flavus [2] = test: Antifungal activity against Aspergillus flavus MTCC 1021 assessed as zone of inhibition at 80 uM after 48 hrs by disc diffusion method; assay type: functional; outline: as §1
Trichoderma viride [3] = test: Antifungal activity against Trichoderma viride MTCC 1107 assessed as zone of inhibition at 20 uM after 48 hrs by disc diffusion method; assay type: functional; outline: as §1
Bacillus cereus [4] = test: Antimicrobial activity against Bacillus cereus MTCC 7350 assessed as diameter of inhibition zone at 80 uM after 24 hrs by Kirby -Baur disc diffusion method; assay type: functional; conditions: MTCC 7350, 24 h, read-out: DIZ
Outline: (§2)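 Kirby-Bauer disc diffusion was used. Acetone stocks (160 µM) were serially doubled down to 80, 40 and 20 µM. 4 µL of each went onto 5 mm sterile paper discs, which were dried 30 min at 50 °C. Inoculum was 1.5 × 10⁸ CFU/mL diluted to 3 × 10² CFU/mL, and 50 µL was spread on Mueller-Hinton agar. After 24 h at 37 °C the inhibition-zone diameter was measured. Ciprofloxacin served as positive control.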

Staphylococcus aureus [5] = test: Antimicrobial activity against Staphylococcus aureus ATCC 11632 after 24 hrs by broth micro serial dilution method; assay type: functional; conditions: ATCC 11632, 24 h
Outline: (§3)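 This was broth microdilution in autoclaved Mueller-Hinton broth. 150 µL of compound per well was serially diluted […], and 50 µL of test organism was added. Plates were incubated 24 h at 37 °C and optical density was read.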

Trichoderma viride [6] = test: Antifungal activity against Trichoderma viride MTCC 1107 assessed as zone of inhibition at 80 uM after 48 hrs by disc diffusion method; assay type: functional; conditions: MTCC 1107, 48 h, read-out: IZ; outline: as §1
Salmonella typhi [7] = test: Antimicrobial activity against Salmonella typhi ATCC 23564 assessed as diameter of inhibition zone at 20 uM after 24 hrs by Kirby -Baur disc diffusion method; assay type: functional; conditions: Salmonella enterica subsp. enterica serovar Typhi
Pseudomonas aeruginosa [8] = test: Antimicrobial activity against Pseudomonas aeruginosa ATCC 15499 assessed as diameter of inhibition zone at 20 uM after 24 hrs by Kirby -Baur disc diffusion method; assay type: functional; outline: as §2
Curvularia lunata [9] = test: Antifungal activity against Curvularia lunata MTCC 581 assessed as zone of inhibition at 20 uM after 48 hrs by disc diffusion method; assay type: functional; outline: as §1
Escherichia coli [10] = test: Antimicrobial activity against Escherichia coli ATCC 35218 assessed as diameter of inhibition zone at 20 uM after 24 hrs by Kirby -Baur disc diffusion method; assay type: functional; outline: as §2
Curvularia lunata [11] = test: Antifungal activity against Curvularia lunata MTCC 581 assessed as zone of inhibition at 80 uM after 48 hrs by disc diffusion method; assay type: functional; conditions: MTCC 581, 48 h, read-out: IZ; outline: as §1
Salmonella typhi [12] = test: Antimicrobial activity against Salmonella typhi ATCC 23564 assessed as diameter of inhibition zone at 40 uM after 24 hrs by Kirby -Baur disc diffusion method; assay type: functional, Salmonella enterica subsp. enterica serovar Typhi; conditions: Salmonella enterica, ATCC 23564, 24 h; read-out: DIZ
Pseudomonas aeruginosa [13] = test: Antimicrobial activity against Pseudomonas aeruginosa ATCC 15499 after 24 hrs by broth micro serial dilution method; assay type: functional; conditions: ATCC 15499, 24 h; outline: as §3
Aspergillus niger [14] = test: Antifungal activity against Aspergillus niger MTCC 1108 assessed as zone of inhibition at 80 uM after 48 hrs by disc diffusion method; assay type: functional; outline: as §1
Curvularia lunata [15] = test: Antifungal activity against Curvularia lunata MTCC 581 assessed as zone of inhibition at 40 uM after 48 hrs by disc diffusion method; assay type: functional; conditions: MTCC 581, 48 h, read-out: IZ; outline: as §1
Staphylococcus aureus [16] = test: Antimicrobial activity against Staphylococcus aureus ATCC 11632 assessed as diameter of inhibition zone at 80 uM after 24 hrs by Kirby -Baur disc diffusion method; assay type: functional; outline: as §2
Escherichia coli [17] = test: Antimicrobial activity against Escherichia coli ATCC 35218 assessed as diameter of inhibition zone at 40 uM after 24 hrs by Kirby -Baur disc diffusion method; assay type: functional; outline: as §2
Aspergillus flavus [18] = test: Antifungal activity against Aspergillus flavus MTCC 1021 after 48 hrs; assay type: functional
Salmonella typhi [19] = test: Antimicrobial activity against Salmonella typhi ATCC 23564 after 24 hrs by broth micro serial dilution method; assay type: functional, Salmonella enterica subsp. enterica serovar Typhi; conditions: Salmonella enterica, ATCC 23564, 24 h
Salmonella typhi [20] = test: Antimicrobial activity against Salmonella typhi ATCC 23564 assessed as diameter of inhibition zone at 80 uM after 24 hrs by Kirby -Baur disc diffusion method; assay type: functional, Salmonella enterica subsp. enterica serovar Typhi; conditions: Salmonella enterica, ATCC 23564, 24 h; read-out: DIZ
Curvularia lunata [21] = test: Antifungal activity against Curvularia lunata MTCC 581 after 48 hrs; assay type: functional; conditions: MTCC 581, 48 h
Escherichia coli [22] = test: Antimicrobial activity against Escherichia coli ATCC 35218 after 24 hrs by broth micro serial dilution method; assay type: functional; conditions: ATCC 35218, 24 h; outline: as §3
Escherichia coli [23] = test: Antimicrobial activity against Escherichia coli ATCC 35218 assessed as diameter of inhibition zone at 80 uM after 24 hrs by Kirby -Baur disc diffusion method; assay type: functional; conditions: ATCC 35218, 24 h, read-out: DIZ; outline: as §2
Pseudomonas aeruginosa [24] = test: Antimicrobial activity against Pseudomonas aeruginosa ATCC 15499 assessed as diameter of inhibition zone at 40 uM after 24 hrs by Kirby -Baur disc diffusion method; assay type: functional; outline: as §2
Bacillus cereus [25] = test: Antimicrobial activity against Bacillus cereus MTCC 7350 after 24 hrs by broth micro serial dilution method; assay type: functional; conditions: MTCC 7350, 24 h; outline: as §3
Trichoderma viride [26] = test: Antifungal activity against Trichoderma viride MTCC 1107 after 48 hrs; assay type: functional; conditions: MTCC 1107, 48 h
Aspergillus niger [27] = test: Antifungal activity against Aspergillus niger MTCC 1108 after 48 hrs; assay type: functional
Pseudomonas aeruginosa [28] = test: Antimicrobial activity against Pseudomonas aeruginosa ATCC 15499 assessed as diameter of inhibition zone at 80 uM after 24 hrs by Kirby -Baur disc diffusion method; assay type: functional; conditions: ATCC 15499, 24 h, read-out: DIZ; outline: as §2
Mus musculus = test: Antiinflammatory activity in mouse assessed as inhibition of carrageenan-induced increase in paw volume at 200 mg/kg, ip administered 1 hr prior to carrageenan challenge measured after 3 hrs relative to control; assay type: functional; conditions: route intraperitoneal
Outline: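 Mice were fasted 2 h and placed in groups of five. Controls received saline i.p. Phenylbutazone was given at 100 mg/kg i.p., curcumin at 200 mg/kg i.p., and derivatives at 200 mg/kg. After 1 h, 0.1 mL of 1% carrageenan in saline was injected subplantar into the right hind paw. Paw volume was followed by plethysmometer for 3 h, and % inhibition was calculated as (Vc − Vt)/Vc × 100.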

COc1cc(/C=C/C(=O)CC(=O)/C=C/c2ccc(O)c(OC)c2)ccc1O [CURCUMIN]
inhibition zone (IZ) (Trichoderma viride [1]): inactive
inhibition zone (IZ) (Aspergillus flavus [2]): inactive
inhibition zone (IZ) (Trichoderma viride [3]): inactive
zone of inhibition at 80 µM (Bacillus cereus [4]): 9 mm
MIC (Staphylococcus aureus [5]): 80 µM (≈ 29.5 µg/mL)
zone of inhibition at 80 µM (Trichoderma viride [6]): 9 mm
diameter of the inhibition zone (DIZ) (Salmonella typhi [7]): inactive
diameter of the inhibition zone (DIZ) (Pseudomonas aeruginosa [8]): inactive
inhibition zone (IZ) (Curvularia lunata [9]): inactive
diameter of the inhibition zone (DIZ) (Escherichia coli [10]): inactive
zone of inhibition at 80 µM (Curvularia lunata [11]): 11 mm
zone of inhibition at 40 µM (Salmonella typhi [12]): 9 mm
MIC (Pseudomonas aeruginosa [13]): > 80 µM
inhibition zone (IZ) (Aspergillus niger [14]): inactive
zone of inhibition at 40 µM (Curvularia lunata [15]): 9 mm
diameter of the inhibition zone (DIZ) (Staphylococcus aureus [16]): inactive
diameter of the inhibition zone (DIZ) (Escherichia coli [17]): inactive
MIC (Aspergillus flavus [18]): inactive
MIC (Salmonella typhi [19]): > 80 µM
zone of inhibition at 80 µM (Salmonella typhi [20]): 11 mm
MIC (Curvularia lunata [21]): > 80 µM
MIC (Escherichia coli [22]): > 80 µM
zone of inhibition at 80 µM (Escherichia coli [23]): 12 mm
diameter of the inhibition zone (DIZ) (Pseudomonas aeruginosa [24]): inactive
MIC (Bacillus cereus [25]): > 80 µM
MIC (Trichoderma viride [26]): > 80 µM
MIC (Aspergillus niger [27]): inactive
zone of inhibition at 80 µM (Pseudomonas aeruginosa [28]): 11 mm
inhibition in vivo at 200 mg/kg (Mus musculus): 12.9%
